Four compounds from ChEMBL document CHEMBL3400034, “Design, synthesis and biological evaluation of di-substituted noscapine analogs as potent and microtubule-targeted anticancer agents” (Bioorg Med Chem Lett, 2015) can be followed below.

Test [1] relates to MDA-MB-231. Put plainly: Induction of apoptosis in human MDA-MB-231 cells assessed as reduction in survivin protein expression at 10 uM after 24 hrs by immunoblot method. The format is functional, cell-based. The essentials: (§1)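 Protein lysates from treated and control MDA-MB-231 cells analysed by immunoblot, probed for survivin and cleaved PARP, with β-actin as loading control.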
A general note: A western blot detects proteins with antibodies after separation by electrophoresis.

Test [2] in a line: Cytotoxicity activity against human PC3 cells after 48 hrs by MTT assay. The conditions noted are these: PC-3, 48 h. The format is functional, cell-based. The essentials: (§2)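 Cells exposed for 48 h to increasing gradient concentrations. Proliferation read by MTT assay as percentage cell survival. IC50 is the drug concentration giving 50% inhibition of proliferation.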
(In general: Tetrazolium dyes change colour on reduction, which living cells bring about.)

Test [3] deals with MDA-MB-231. Put plainly: Cytotoxicity activity against human MDA-MB-231 cells after 48 hrs by MTT assay. The conditions noted are these: MDA-MB-231, 48 h. Format: functional, cell-based. An outline of the steps:
as §2

In test [4] the target is T1, Tubulin (Bos taurus) (UniProt Q6B856+Q862L2+Q862F3). Put plainly: Inhibition of bovine brain tubulin polymerization incubated for 10 to 30 mins by spectrophotometry based light scattering assay. An outline of the steps: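 Polymerisation of 12 µM tubulin followed by turbidity (light scattering) at 350 nm. Compound range 0–25 µM, over 30 min. Reported as relative absorbance.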

For test [5], the system named is MDA-MB-231. Put plainly: Induction of cell death in human MDA-MB-231 cells at 10 uM after 48 hrs by propidium iodide staining based FACS method. The format is functional. The essentials:
(§3)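 MDA-MB-231 cells treated for 0–48 h, with samples at several time points. Concentration was 10 µM for some analogs and 25 µM for others. DNA stained with propidium iodide and analysed by flow cytometry. 2N DNA scored as G1, 4N as G2/M, below 2N as sub-G1 (apoptotic index).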
(In general: In flow cytometry, cells or beads pass a laser one at a time.)

The subject of test [6] is MDA-MB-231. Briefly: Induction of cell cycle arrest in human MDA-MB-231 cells assessed as accumulation at G2/M phase at 10 uM after 12 to 48 hrs by propidium iodide staining based FACS method. Format: functional. An outline of the steps: (§4)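 MDA-MB-231 cells treated for 0–48 h (compounds at 10 µM or 25 µM depending on analog); DNA stained with propidium iodide and cell cycle profiles read by flow cytometry; G2/M (4N DNA) and sub-G1 (apoptotic index) populations quantified at each time point.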

The next test concerns the target Tubulin (Bos taurus, UniProt Q6B856+Q862L2+Q862F3). Briefly: (§5) Binding affinity to bovine brain tubulin assessed as reduction in tubulin intrinsic tryptophan fluorescence intensity incubated for 45 mins by spectrophotometry based fluorescence titration assay. An outline of the steps: (§6)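 Tubulin binding measured as quenching of intrinsic tryptophan fluorescence across increasing compound concentrations. KD derived from double reciprocal plots. Mean ± S.D. of three independent experiments, each performed in triplicate.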

Test [7] addresses T1, Tubulin (Bos taurus). The description is as §5. The essentials:
as §6

Test [8] deals with MDA-MB-231. Put plainly: Induction of apoptosis in human MDA-MB-231 cells assessed as increase in cleaved PARP protein level at 10 uM after 24 hrs by immunoblot method. The format is functional, cell-based. An outline of the steps: as §1
For test [9], the system named is MDA-MB-231. Put plainly: Induction of apoptosis in human MDA-MB-231 cells assessed as accumulation at subG1 phase at 10 uM after 12 to 48 hrs by propidium iodide staining based FACS method. Format: functional, cell-based. An outline of the steps:
as §4

The test system of test [10] is MDA-MB-231. Put plainly: Induction of apoptosis in human MDA-MB-231 cells assessed as increase in caspase-3/7 activity by measuring Z-DEVD-aminoluciferin cleavage at 10 uM after 24 hrs by luminescence plate reader based method. The format is functional, cell-based. The essentials:
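Lysates from treated and control MDA-MB-231 cells assayed for caspase-3/7 activity by luminescence from cleavage of Z-DEVD-aminoluciferin substrate; activity expressed relative to untreated control.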

For test [11], the system named is MDA-MB-231. Briefly: Induction of cell death in human MDA-MB-231 cells at 25 uM after 48 hrs by propidium iodide staining based FACS method. The format is functional. The essentials: as §3
In test [12] the test system is MDA-MB-231. Put plainly: Induction of apoptosis in human MDA-MB-231 cells assessed as increase in caspase-3/7 activity by measuring Z-DEVD-aminoluciferin cleavage at 25 uM after 24 hrs by luminescence plate reader based method. The format is functional, cell-based. The essentials:
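Lysates from treated and control cells assayed for caspase-3/7 activity. Read-out was luminescence from cleavage of Z-DEVD-aminoluciferin, expressed relative to control.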

The subject of test [13] is MDA-MB-231. Put plainly: Induction of apoptosis in human MDA-MB-231 cells assessed as accumulation at subG1 phase at 25 uM after 12 to 48 hrs by propidium iodide staining based FACS method. Format: functional, cell-based. An outline of the steps:
as §3

Test [14] concerns MDA-MB-231. Put plainly: Induction of cell cycle arrest in human MDA-MB-231 cells assessed as accumulation at G2/M phase at 25 uM after 12 to 48 hrs by propidium iodide staining based FACS method. The format is functional. The essentials: as §3
The subject of test [15] is MDA-MB-231. Put plainly: Induction of apoptosis in human MDA-MB-231 cells assessed as reduction in survivin protein expression at 25 uM after 24 hrs by immunoblot method. The format is functional, cell-based. The essentials: (§7)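 Lysates from treated and control cells run on immunoblots. Probed for survivin and cleaved PARP, with β-actin as loading control.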
Test [16] deals with MDA-MB-231. Briefly: Induction of apoptosis in human MDA-MB-231 cells assessed as increase in cleaved PARP protein level at 25 uM after 24 hrs by immunoblot method. The format is functional, cell-based. An outline of the steps:
as §7

The target of test [17] is T1, Tubulin (Bos taurus). Put plainly: Inhibition of bovine brain tubulin polymerization at 25 uM incubated for 10 to 30 mins by spectrophotometry based light scattering assay. The essentials:
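Assembly of 12 µM tubulin followed by turbidity (light scattering) at 350 nm over 30 min with compound at 0–25 µM; relative absorbance compared with control.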

Activity calls are given as the source filed them. No cut-off for these calls is given here.

In the case of `COc1ccc2c(c1OC(C)=O)C(=O)O[C@@H]2[C@H]1c2c(c(Br)c3c(c2OC)OCO3)CCN1C`, the outcome in the test with MDA-MB-231 [1] was inactive. Also, the IC50 – broadly, the concentration that inhibits the measured activity by half – was 48.9 µM in test [2] and 2.5 µM with MDA-MB-231 [3]. Further, the inhibition result on Tubulin (Bos taurus) [4] was “Dose-dependent effect”. Besides, the Activity in the test with MDA-MB-231 [5] was 80%; in the test on MDA-MB-231 [6], 15%; on Tubulin (Bos taurus) [7] it was “Dose-dependent effect”. Also, the Kd (as a rule, the equilibrium constant for the complex coming apart) on Tubulin was found to be 44 µM. In addition, the result in the test with MDA-MB-231 [8], in the test on MDA-MB-231 [9] and in the test with MDA-MB-231 [10] was Active.
Consider `COc1ccc2c(c1OC(=O)NCc1ccccc1)C(=O)O[C@@H]2[C@H]1c2c(c(Br)c3c(c2OC)OCO3)CCN1C`, for which the IC50 in [2] was 49.4 µM; in the test on MDA-MB-231 [3] it was 20 µM. Moreover, the inhibition entry on Tubulin (Bos taurus) [4] is “Dose-dependent effect”. Further, the Activity in the test on MDA-MB-231 [11] is 80%; at Tubulin (Bos taurus) [7], “Dose-dependent effect”; in the test with MDA-MB-231 [14] it was 15%. Further, the Kd on Tubulin came out at 21 µM. In addition, the result in the test with MDA-MB-231 [12], in the test with MDA-MB-231 [13], in the test with MDA-MB-231 [15] and in the test on MDA-MB-231 [16] was Active.
For `CCNC(=O)Oc1c(OC)ccc2c1C(=O)O[C@@H]2[C@H]1c2c(c(Br)c3c(c2OC)OCO3)CCN1C`, the IC50 in test [2] turned out to be 22 µM; in the test on MDA-MB-231 [3], 3.9 µM. Also, the inhibition entry at Tubulin (Bos taurus) [4] was “Dose-dependent effect”. The Activity with MDA-MB-231 [11] was 80%; on Tubulin (Bos taurus) [7], “Dose-dependent effect”; in the test with MDA-MB-231 [14] it was 15%. Moreover, the Kd on Tubulin came out at 26 µM. The outcome in the test on MDA-MB-231 [12], in the test on MDA-MB-231 [13], in the test on MDA-MB-231 [15] and in the test with MDA-MB-231 [16] was Active.
In the case of `COc1ccc2c(c1O)C(=O)O[C@@H]2[C@H]1c2c(c(Br)c3c(c2OC)OCO3)CCN1C`, the outcome in the test on MDA-MB-231 [1] was inactive. The IC50 in test [2] came out at 5.6 µM; in the test with MDA-MB-231 [3], 2.2 µM. For the same compound, on Tubulin (Bos taurus) [4], the inhibition entry was “Dose-dependent effect”. Moreover, the Activity was 15% with MDA-MB-231 [6] and “Dose-dependent effect” at Tubulin (Bos taurus) [7]. Besides, the Kd at Tubulin was 55 µM. Also, at Tubulin (Bos taurus) [17], the inhibition entry was “Active”. The result with MDA-MB-231 [8], with MDA-MB-231 [9] and in the test with MDA-MB-231 [10] was Active.
